Reference: ChEMBL document CHEMBL1127826, “Inhibitors of acyl-CoA:cholesterol acyltransferase (ACAT). 7. Development of a series of substituted N-phenyl-N'-[(1-phenylcyclopentyl)methyl]ureas with enhanced hypocholesterolemic activity” (J Med Chem, 1994)

Tests used:
[1] = target: T1, Acyl-CoA:cholesterol acyltransferase (Oryctolagus cuniculus, UniProt Q95214); assay: Tested for in vitro inhibition against Acyl coenzyme A:cholesterol acyltransferase of intestinal microsomes in cholesterol-fed rabbits; parameters: species or system Microsome
T1 sequence (Q95214 whole entry): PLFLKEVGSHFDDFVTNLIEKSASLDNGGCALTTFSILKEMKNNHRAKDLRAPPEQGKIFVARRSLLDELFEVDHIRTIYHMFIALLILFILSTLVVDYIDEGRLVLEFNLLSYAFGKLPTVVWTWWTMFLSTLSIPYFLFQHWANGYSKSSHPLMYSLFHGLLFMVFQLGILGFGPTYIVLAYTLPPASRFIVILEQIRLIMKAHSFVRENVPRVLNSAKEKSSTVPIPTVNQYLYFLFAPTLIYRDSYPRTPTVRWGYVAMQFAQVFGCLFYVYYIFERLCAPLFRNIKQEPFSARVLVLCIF
Procedure, shortened: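 Microsomes were prepared from intestine of cholesterol-fed rabbits. ACAT activity was measured using [1-14C]oleoyl-CoA as substrate. Each determination was run in triplicate.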

[2] = Compound was evaluated for the distribution coefficient at pH 7.4; format: physicochemical; conditions: octanol/water
Rattus norvegicus [3] = assay: Compound was evaluated in experiment 1 for Change in High density lipoproteins at 0.3 (mg/kg) dose; format: functional
Procedure, shortened: (§1)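 Chronic model in male Sprague-Dawley rats (200-225 g). Rats were fed chow with peanut oil 5.5%, cholesterol 1.5% and cholic acid ad libitum for 2 weeks. Test article was given by gavage once daily (morning) in the second week, as a CMC/Tween aqueous suspension. Blood was taken by cardiac puncture under ether 24 h after the last dose. Plasma total, HDL and nonHDL cholesterol were measured with an Abbott VP analyzer using dextran sulfate precipitation, reported as mg/dL and % change from control. Controls were cholesterol-fed rats and rats switched to chow in week 2.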

Rattus norvegicus [4] = assay: Compound was evaluated in experiment 1 for Change in High density lipoproteins at 1.0 (mg/kg) dose; format: functional; procedure, shortened: as §1
Rattus norvegicus [5] = assay: Compound was evaluated in experiment 1 for Change in total cholesterol at 0.3 (mg/kg) dose; format: functional; procedure, shortened: as §1
Rattus norvegicus [6] = assay: Compound was evaluated in experiment 1 for Change in total cholesterol at 1.0 (mg/kg) dose; format: functional; procedure, shortened: as §1
Rattus norvegicus [7] = assay: Compound was evaluated in experiment 1 for Change in total cholesterol at 10 (mg/kg) dose; format: functional; procedure, shortened: as §1
Rattus norvegicus [8] = assay: Compound was evaluated in experiment 1 for Change in total cholesterol at 3.0 (mg/kg) dose; format: functional; procedure, shortened: as §1
Rattus norvegicus [9] = assay: Compound was evaluated for the percentage change in total cholesterol in peanut oil (5.5%)-cholic acid (0.3%)-cholesterol (1.5%)-fed rats at 30 mg/kg; format: functional
Rattus norvegicus [10] = organism: Rattus norvegicus; assay: Percent change in total cholesterol in peanut oil (5.5%)-, cholic acid (0.3%)-, Cholesterol (1.5%)-fed rats after a single dose.; format: functional
Procedure, shortened: (§2)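 Male Sprague-Dawley rats (200-225 g), n=5-7/group, given a single oral dose at 4 p.m. as a suspension in 1.5% CMC/0.2% Tween-20 in water (50 mg/kg); controls received vehicle alone. The rats then had free access to chow with peanut oil, cholesterol and cholic acid. At 8 a.m. next day they were bled by cardiac puncture under ether, and serum total cholesterol was measured as % change versus controls (unpaired two-tailed t-test).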

Rattus norvegicus [11] = assay: Compound was evaluated in experiment 1 for Change in High density lipoproteins at 10 (mg/kg) dose; format: functional; procedure, shortened: as §1
Rattus norvegicus [12] = assay: Compound was evaluated in experiment 1 for Change in High density lipoproteins at 3.0 (mg/kg) dose; format: functional; procedure, shortened: as §1
Rattus norvegicus [13] = assay: Compound was evaluated in experiment 1 for change in non High density lipoprotein at the doses at 0.3 (mg/kg) dose; format: functional; procedure, shortened: as §1
Rattus norvegicus [14] = assay: Compound was evaluated in experiment 1 for change in non High density lipoprotein at the doses at 10 (mg/kg) dose; format: functional; procedure, shortened: as §1
Rattus norvegicus [15] = assay: Compound was evaluated in experiment 1 for change in non High density lipoprotein at the doses at 3.0 (mg/kg) dose; format: functional; procedure, shortened: as §1
Rattus norvegicus [16] = assay: Compound was evaluated in experiment 1 for change in non High density lipoprotein at the doses at 1.0 (mg/kg) dose; format: functional; procedure, shortened: as §1
Rattus norvegicus [17] = assay: Compound was evaluated in experiment 1 for High density lipoproteins at 0.3 (mg/kg) dose; format: functional; procedure, shortened: as §1
Rattus norvegicus [18] = assay: Compound was evaluated in experiment 1 for High density lipoproteins at 1.0 (mg/kg) dose; format: functional; procedure, shortened: as §1
Rattus norvegicus [19] = assay: Compound was evaluated in experiment 1 for High density lipoproteins at 10 (mg/kg) dose; format: functional; procedure, shortened: as §1
Rattus norvegicus [20] = assay: Compound was evaluated in experiment 1 for High density lipoproteins at 3.0 (mg/kg) dose; format: functional; procedure, shortened: as §1
Rattus norvegicus [21] = assay: Compound was evaluated in experiment 1 for non High density lipoproteins at 0.3 (mg/kg) dose; format: functional; procedure, shortened: as §1
Rattus norvegicus [22] = assay: Compound was evaluated in experiment 1 for non High density lipoproteins at 1.0 (mg/kg) dose; format: functional; procedure, shortened: as §1
Rattus norvegicus [23] = assay: Compound was evaluated in experiment 1 for non High density lipoproteins at 10 (mg/kg) dose; format: functional; procedure, shortened: as §1
Rattus norvegicus [24] = assay: Compound was evaluated in experiment 1 for non High density lipoproteins at 3.0(mg/kg) dose; format: functional; procedure, shortened: as §1
Rattus norvegicus [25] = assay: Compound was evaluated in experiment 1 for Total cholesterol at 0.3 (mg/kg) dose; format: functional; parameters: unit not given beside the values; procedure, shortened: as §1
Rattus norvegicus [26] = assay: Compound was evaluated in experiment 1 for Total cholesterol at 1.0 (mg/kg) dose; format: functional; parameters: unit not given beside the values; procedure, shortened: as §1
Rattus norvegicus [27] = assay: Compound was evaluated in experiment 1 for Total cholesterol at 10 (mg/kg) dose; format: functional; parameters: unit not given beside the values; procedure, shortened: as §1
Rattus norvegicus [28] = assay: Compound was evaluated in experiment 1 for Total cholesterol at 3.0 (mg/kg) dose; format: functional; parameters: unit not given beside the values; procedure, shortened: as §1
[29] = Solubility at 0.1 N HCl; format: physicochemical; conditions: read-out: S
[30] = Solubility at pH 4.0; format: physicochemical; conditions: buffer
[31] = Solubility at pH 7.4; format: physicochemical; conditions: buffer
Rattus norvegicus [32] = organism: Rattus norvegicus; assay: Percent change in total cholesterol in peanut oil (5.5%) - cholic acid (0.3%) - Cholesterol (1.5%) fed rates after a single dose; format: functional; procedure, shortened: as §2
Rattus norvegicus [33] = assay: Compound was evaluated for % reduction in plasma cholesterol in cholesterol fed rats at a dose of 25 mg/kg; format: functional
Procedure, shortened: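 Male Sprague-Dawley rats on a cholesterol-enriched diet. Dosing was either by gavage as a suspension in 1.5% carboxymethylcellulose/0.2% Tween-20 in water or in oleic acid, or given as a diet admixture. Result is % reduction in plasma cholesterol versus untreated controls given the same mode and vehicle. Significance threshold p < 0.05.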

Rattus norvegicus [34] = assay: Compound was evaluated in experiment 2 for Change in total cholesterol at 1 (mg/kg) dose; N/C denotes 'No change'; format: functional, organism-based; procedure, shortened: as §1
Rattus norvegicus [35] = assay: Compound was evaluated in experiment 2 for change in non High density lipoprotein at the doses at 1 (mg/kg) dose; format: functional, organism-based; procedure, shortened: as §1
[36] = Solubility at, 0.1 N HCl; format: physicochemical; conditions: read-out: S
[37] = Solubility at, pH 4.0; format: physicochemical; conditions: buffer, read-out: S
[38] = Solubility at, pH 7.4; format: physicochemical; conditions: buffer, read-out: S
Rattus norvegicus [39] = assay: Compound was evaluated in experiment 2 for Change in total cholesterol at 30 (mg/kg) dose; format: functional; procedure, shortened: as §1
Rattus norvegicus [40] = assay: Compound was evaluated in experiment 2 for Change in High density lipoproteins at 30 (mg/kg) dose; format: functional; procedure, shortened: as §1
Rattus norvegicus [41] = assay: Compound was evaluated in experiment 2 for change in non High density lipoprotein at the doses at 30 (mg/kg) dose; format: functional
Procedure, shortened: (§3)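 Male Sprague-Dawley rats (200-225 g) were fed chow with peanut oil (5.5%), cholesterol (1.5%) and cholic acid (0.5%) ad libitum for 2 weeks. During week 2 they were gavaged daily each morning with compound in aqueous CMC/Tween suspension. Controls were fed the cholesterol diet for 2 weeks, or switched to chow for week 2. Rats were bled by cardiac puncture under ether 24 h post-dose. Plasma HDL-C was measured after dextran sulfate precipitation, along with nonHDL-C. Values are given in mg/dL and as % change from control.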

Rattus norvegicus [42] = assay: Compound was evaluated in experiment 2 for High density lipoproteins at 30 (mg/kg) dose; format: functional; procedure, shortened: as §1
Rattus norvegicus [43] = assay: Compound was evaluated in experiment 2 for Total cholesterol at 30 (mg/kg) dose; format: functional; procedure, shortened: as §1
Rattus norvegicus [44] = assay: Compound was evaluated in experiment 2 for non High density lipoproteins at 30 (mg/kg) dose; format: functional; procedure, shortened: as §3
[45] = Compound was evaluated for the distribution coefficient at pH 1.0; format: physicochemical; conditions: octanol/water
[46] = Compound was evaluated for the distribution coefficient at pH 4.0; format: physicochemical; conditions: octanol/water

Compound	logD ([2]; read-out: logD)	Change HDL -C (Rattus norvegicus [3])	Change HDL -C (Rattus norvegicus [4])	Change TC (Rattus norvegicus [5])	Change TC (Rattus norvegicus [6])	Change TC (Rattus norvegicus [7])	Change TC (Rattus norvegicus [8])	Delta TC (Rattus norvegicus [10])	Change HDL -C (Rattus norvegicus [11])	Change HDL -C (Rattus norvegicus [12])	Change non HDL-C (Rattus norvegicus [13])	Change non HDL-C (Rattus norvegicus [14])	Change non HDL-C (Rattus norvegicus [15])	Change non HDL-C (Rattus norvegicus [16])	HDL-C (Rattus norvegicus [17])	HDL-C (Rattus norvegicus [18])	HDL-C (Rattus norvegicus [19])	HDL-C (Rattus norvegicus [20])	Non-HDL-C (Rattus norvegicus [21])	Non-HDL-C (Rattus norvegicus [22])	other results
CC(C)c1cccc(C(C)C)c1NC(=O)NCC1(c2cccc(CN3CCN(C)CC3)c2)CCCC1	5.28	2%	27%	3%	-33%	-51%	-24%	-21%	60%	8%	3%	-55%	-25%	-36%	12	15	19	12	313	195	IC50 [1]: 16 nM; Delta TC (Rattus norvegicus [9]): -66%; Non-HDL-C (Rattus norvegicus [23]): 135; Non-HDL-C (Rattus norvegicus [24]): 227; TC (Rattus norvegicus [25]): 325; TC (Rattus norvegicus [26]): 209; TC (Rattus norvegicus [27]): 154; TC (Rattus norvegicus [28]): 239
CC(C)c1cccc(C(C)C)c1NC(=O)NCC1(c2ccccc2)CCCC1																					solubility [29]: < 1 µg/mL; solubility [30]: < 1 µg/mL; solubility [31]: < 1 µg/mL; logD [2]: 5.16; Delta TC (Rattus norvegicus [32]): -38%; Reduction (Rattus norvegicus [33]): 59%
CC(C)c1cccc(C(C)C)c1NC(=O)NCC1(c2cccc(CN3CCOCC3)c2)CCCC1	4.37	16%	10%	-24%	-13%	-63%	-31%	-47%	162%	40%	-26%	-71%	-33%	-14%	14	13	30	16	224	260	Delta TC (Rattus norvegicus [9]): -70%; Non-HDL-C (Rattus norvegicus [23]): 84; Non-HDL-C (Rattus norvegicus [24]): 202; TC (Rattus norvegicus [25]): 237; TC (Rattus norvegicus [26]): 273; TC (Rattus norvegicus [27]): 118; TC (Rattus norvegicus [28]): 218
CC(C)c1cccc(C(C)C)c1NC(=O)NCC1(c2cccc(CN(C)C)c2)CCCC1																					Change TC (Rattus norvegicus [34]): No change; Change non HDL-C (Rattus norvegicus [35]): No change
CC(C)c1cccc(C(C)C)c1NC(=O)NCC1(c2ccc(N(C)C)cc2)CCCC1.Cl [NEVANIMIBE HYDROCHLORIDE]		44%	32%	-20%	-29%	-64%	-20%	-77%	167%	38%	-22%	-72%	-23%	-32%	17	15	31	16	235	206	solubility [36]: 6400 µg/mL; solubility [37]: 1330 µg/mL; solubility [38]: < 50 µg/mL; Change TC (Rattus norvegicus [39]): -69%; Change HDL -C (Rattus norvegicus [40]): 177%; Change non HDL-C (Rattus norvegicus [41]): -80%; HDL-C (Rattus norvegicus [42]): 36; TC (Rattus norvegicus [43]): 91; Non-HDL-C (Rattus norvegicus [23]): 84; Non-HDL-C (Rattus norvegicus [24]): 235; Non-HDL-C (Rattus norvegicus [44]): 56; TC (Rattus norvegicus [25]): 252; TC (Rattus norvegicus [26]): 222; TC (Rattus norvegicus [27]): 115; TC (Rattus norvegicus [28]): 251
CCCCN(CCCC)Cc1cccc(C2(CNC(=O)Nc3c(C(C)C)cccc3C(C)C)CCCC2)c1	6.05	16%	-16%	-14%	-12%	-4%	-34%	-25%	-21%	8%	-15%	-3%	-36%	-12%	12	10	9	12	258	266	IC50 [1]: 16 nM; Delta TC (Rattus norvegicus [9]): -63%; Non-HDL-C (Rattus norvegicus [23]): 293; Non-HDL-C (Rattus norvegicus [24]): 194; TC (Rattus norvegicus [25]): 271; TC (Rattus norvegicus [26]): 276; TC (Rattus norvegicus [27]): 302; TC (Rattus norvegicus [28]): 206
CC(C)c1cccc(C(C)C)c1NC(=O)NCC1(c2ccc(N(C)C)cc2)CCCC1 [NEVANIMIBE]	5.59							-65%													solubility [29]: < 10 µg/mL; solubility [30]: < 10 µg/mL; solubility [31]: < 10 µg/mL; logD [45]: 2.18; logD [46]: 2.89
